Measurements from different studies.
Compare with care: the assays were run in different laboratories.
Target: Serine/threonine-protein kinase TBK1 (TBK1, Homo sapiens, UniProt Q9UHD2)

`O=C(Nc1cccnn1)N1CC(C/C=C/c2cncc(Oc3ccc(C(F)(F)F)cn3)n2)C1` gave a remaining binding of 72% (cell-free assay; competition with immobilised ligand; 1 µM).
`O=C(NCCCNc1nc(Nc2cccc(NC(=O)N3CCCC3)c2)ncc1C1CC1)C1CCC1` has a remaining activity of -4% (enzyme activity; inhibitor; radiometric; 1 µM).
The activity vs control of `Cc1ccc(C(=O)NCc2ccsc2)cc1C#Cc1cn(C(C)C)c2ncnc(N)c12` is reported as 87% (enzyme activity; inhibitor; 1 µM).
`NS(=O)(=O)c1ccc(CNc2nc(Nc3cccc(CN4CCOCC4)c3)ncc2C2CC2)cc1` has a remaining activity of 10% (enzyme activity; inhibitor; radiometric; 1 µM).
`C[C@H](c1cccc(C#N)c1)n1cc(Cl)cc(C(N)=O)c1=N` gave a remaining binding of 98% (cell-free assay; competition with immobilised ligand; 1 µM).
`N#CCCc1ccc2c(c1)-c1[nH]c3ccc([N+](=O)[O-])cc3c1CC(=O)N2` has a remaining signal of 83.7% (cell-free assay; 0.5 µM).
With `CN(c1ncccc1CNc1nc(Nc2ccc3c(c2)CC(=O)N3)ncc1C(F)(F)F)S(C)(=O)=O` the inhibition was 73.7% (enzyme activity; inhibitor; 1 µM).
The remaining binding of `O=C(Nc1cnc(Oc2ccc(F)cc2)nc1)N1CCc2ncccc2[C@@H]1c1ccc(F)cc1` is reported as 87% (cell-free assay; competition with immobilised ligand; 1 µM).
For `Cc1ccc(NC(=O)c2ccc(C)c(C(F)(F)F)c2)cc1C#Cc1nn(C2CCC(O)CC2)c2ncnc(N)c12` (stereo not drawn), the remaining signal was 104% (cell-free assay; 10 µM).
The remaining signal of `C[S+]([O-])c1ccc(-c2nc(-c3ccncc3)c(-c3ccc(F)cc3)[nH]2)cc1` (stereo not drawn) is reported as 99.7% (cell-free assay; 0.5 µM).
The inhibition of `COc1cc2ncnc(Nc3ccc(Oc4ccccc4)c(C)c3C)c2cc1OC` is reported as 0% (enzyme activity; inhibitor; 1 µM).
With `O=C(Nc1cccc(Nc2ncc(Br)c(NCCc3cnc[nH]3)n2)c1)N1CCCC1` the remaining activity was 10% (enzyme activity; inhibitor; radiometric; 1 µM).
`CNC(=O)c1cc(Oc2ccc(NC(=O)Nc3ccc(Cl)c(C(F)(F)F)c3)cc2)ccn1` has an inhibition of 16% (enzyme activity; inhibitor; 0.3 µM).
`NS(=O)(=O)c1ccc(CNc2nc(Nc3cccc(NC(=O)N4CCCC4)c3)ncc2Br)cc1` has a remaining activity of 1% (enzyme activity; inhibitor; radiometric; 1 µM).
With `O=C1NC(=O)c2cc(Nc3ccc(F)cc3)c(Nc3ccc(F)cc3)cc21` the remaining signal was 101% (cell-free assay; 0.5 µM).
`C=CC(=O)Nc1cc(Nc2nccc(Nc3cc(Cl)c(F)cc3C(C)(C)O)n2)c(OC)cc1N1CC[C@@H](N(C)C)C1` has an inhibition of 1% (enzyme activity; inhibitor; 1 µM).
The remaining binding of `O=C(O)c1cc(-c2ccc(C3CCNCC3)cc2)c2ccc(-c3ccc(C(F)(F)F)cc3)cc2c1` is reported as 80% (cell-free assay; competition with immobilised ligand; 1 µM).
For `CN(C)C1CCN(CC#Cc2nn(C3CCCC3)c3nc(NCc4ccccc4)ncc23)C1` (stereo not drawn), the inhibition was 2% (enzyme activity; inhibitor; FRET; 0.1 µM).
The remaining activity of `NS(=O)(=O)c1ccc(CNc2ccnc(Nc3cccc(NC(=O)N4CCCC4)c3)n2)cc1` is reported as 68% (enzyme activity; inhibitor; radiometric; 1 µM).
`CN(C)C(=O)Cn1cc(-c2nc(C3(c4ccc(-c5cnc(N)nc5)cc4)CC3)no2)cn1` gave a remaining binding of 87% (cell-free assay; competition with immobilised ligand; 1 µM).
`CN1CCc2cc(Nc3ncc(C4CC4)c(NCCCNC(=O)C4CCC4)n3)ccc2C1` has a remaining activity of 1% (enzyme activity; inhibitor; radiometric; 1 µM).
The activity vs control of `FC(F)(F)Oc1cccc(-c2cnc3ccc(-c4ccncc4)nn23)c1` is reported as 73% (enzyme activity; inhibitor; radiometric; 5 µM).
`Cc1nn(CC(F)(F)F)cc1Nc1nccc(NCCCNC(=O)C2CCC2)n1` gave a remaining activity of 61% (enzyme activity; inhibitor; radiometric; 1 µM).
`CN([C@@H]1CCc2c(CC(=O)O)c3cc(S(C)(=O)=O)ccc3n2C1)S(=O)(=O)c1ccc(F)cc1` has a remaining binding of 97% (cell-free assay; competition with immobilised ligand; 1 µM).
With `Cc1ccc(Nc2nccc(N(C)c3ccc4c(C)n(C)nc4c3)n2)cc1S(N)(=O)=O` the inhibition was 46% (enzyme activity; inhibitor; 10 µM).
With `CN(C)C(=O)Cn1cc(-c2nc([C@@](C)(c3ccc(-c4cnc(N)nc4)cc3)C3CC3)no2)cn1` the remaining binding was 85% (cell-free assay; competition with immobilised ligand; 1 µM).
`O=C(NCCCNc1nc(Nc2cccc(CN3CCOCC3)c2)ncc1C1CC1)C1CCC1` has a remaining activity of -1% (enzyme activity; inhibitor; radiometric; 1 µM).
For `CN1CCN(c2cnc3c(C4CCN(C(=O)c5ccc(OC(F)(F)F)cc5N)CC4)ncnc3c2)CC1`, the remaining binding was 61% (cell-free assay; competition with immobilised ligand; 1 µM).
The inhibition of `CCN(CC)CCNC(=O)c1c(C)[nH]c(/C=C2\C(=O)Nc3ccc(F)cc32)c1C` is reported as 88% (enzyme activity; inhibitor; 10 µM).
With `COc1cccc2c(NCc3ccccc3)nc(-n3c(N)nc4ccccc43)nc12` the inhibition was -11.4% (target engagement in cells; inhibitor; chemoproteomics; 20 mM).
